Assay results from different studies.
Lines come from different studies, so protocols differ.
Effect on: cell growth or viability

Cc1nc(Nc2ccc3c(c2)C(C)(C)C(=O)N3C)c2ccccc2n1 — IC50 (B16; MTT): 14 µM
Nc1ccc(/C=C/C(=O)N2CCc3c(oc4c(-c5ccc(F)cc5)cc(-c5ccc(C(=O)N6C[C@@H]7[C@H](C6)C7(F)F)nn5)cc34)C2)cn1 — IC50 (BXPC-3; CCK-8; 72 h): > 20 µM
COc1cc2c3c(n(CCCNC(C)C)c(=O)c2cc1OC)-c1nc2c(cc1C3=O)OCO2 — IC50 (RD-ES; MTS; 72 h): 0.031 µM
C=CC(=O)c1cccnc1Nc1cc(C(F)(F)F)ccc1OCc1ccccc1 — GI50 (BXPC-3; SRB; 48 h): 11.6 µM
Nc1ccc(/C=C/C(=O)NCc2cc3cc(-c4ccc(C(=O)N5CCC(F)(F)CC5)cc4)cc(-c4ccc(F)cc4)c3o2)cn1 — IC50 (BXPC-3; CCK-8; 72 h): > 20 µM
COc1cc2c3c(n(CCCn4ccnc4)c(=O)c2cc1OC)-c1nc2c(cc1C3=O)OCO2 — IC50 (RD-ES; MTS; 72 h): 0.18 µM
Cc1nc(Nc2ccc3c(c2)/C(=C/c2ccccc2)C(=O)N3C)c2ccccc2n1 — IC50 (B16; MTT): 3.56 µM
C=CC(=O)NC1CCN(c2ncc3ncnc(Nc4ccc(Oc5ccc6c(c5)ncn6C)c(C)c4)c3n2)CC1 — EC50 (JHH-4): 0.108 µM
COc1cc2ncnc(N(C)c3ccc4c(c3)/C(=C/c3cccc(Cl)c3)C(=O)N4C)c2cc1OC — IC50 (B16; MTT): 2.51 µM
C=CC(=O)c1cccnc1Nc1cc(C(F)(F)F)ccc1OC — GI50 (BXPC-3; SRB; 48 h): 6.19 µM
